{"source": "paper PMC10825549", "about": "(JID Innovations, 2023)", "key": {"CYP2D6": {"molecular_target": "CYP2D6 (Homo sapiens, UniProt P10635)", "sequence (P10635 whole entry)": "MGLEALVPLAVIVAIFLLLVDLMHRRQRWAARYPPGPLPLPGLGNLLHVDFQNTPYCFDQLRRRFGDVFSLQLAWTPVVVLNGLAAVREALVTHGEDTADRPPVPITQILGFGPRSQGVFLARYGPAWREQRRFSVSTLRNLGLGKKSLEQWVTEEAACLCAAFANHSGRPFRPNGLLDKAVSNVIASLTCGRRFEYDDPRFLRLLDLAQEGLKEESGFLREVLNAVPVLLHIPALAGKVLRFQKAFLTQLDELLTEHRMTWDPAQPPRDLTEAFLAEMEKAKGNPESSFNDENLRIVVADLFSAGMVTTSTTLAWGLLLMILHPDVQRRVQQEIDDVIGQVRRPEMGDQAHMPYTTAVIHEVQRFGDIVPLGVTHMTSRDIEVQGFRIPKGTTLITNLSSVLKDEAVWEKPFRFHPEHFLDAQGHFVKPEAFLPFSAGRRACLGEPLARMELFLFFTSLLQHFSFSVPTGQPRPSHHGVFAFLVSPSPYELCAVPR", "experiment": "Cytochrome P450 phenotyping", "format": "in vitro ADME", "details": "recombinant human CYP2D6; with NADPH; 30 minutes; n = 1", "in_short": "(§1)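 Recombinant human CYPs prepared at CYP1A2 200 nM, CYP2B6/2C8 250 nM, CYP2C9 100 nM, CYP2D6 50 nM. Test compound added as 2 μM DMSO dosing solution on ice. Plate prewarmed, then 8 mM NADPH solution or blank buffer added. Incubation 60 min (1A2, 2B6, 2C8) or 30 min (2C9, 2D6). Stopped with acetonitrile plus internal standard; supernatant by LC-MS/MS; n = 1.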"}, "CYP2C9": {"molecular_target": "CYP2C9 (Homo sapiens, UniProt P11712)", "sequence (P11712 whole entry)": "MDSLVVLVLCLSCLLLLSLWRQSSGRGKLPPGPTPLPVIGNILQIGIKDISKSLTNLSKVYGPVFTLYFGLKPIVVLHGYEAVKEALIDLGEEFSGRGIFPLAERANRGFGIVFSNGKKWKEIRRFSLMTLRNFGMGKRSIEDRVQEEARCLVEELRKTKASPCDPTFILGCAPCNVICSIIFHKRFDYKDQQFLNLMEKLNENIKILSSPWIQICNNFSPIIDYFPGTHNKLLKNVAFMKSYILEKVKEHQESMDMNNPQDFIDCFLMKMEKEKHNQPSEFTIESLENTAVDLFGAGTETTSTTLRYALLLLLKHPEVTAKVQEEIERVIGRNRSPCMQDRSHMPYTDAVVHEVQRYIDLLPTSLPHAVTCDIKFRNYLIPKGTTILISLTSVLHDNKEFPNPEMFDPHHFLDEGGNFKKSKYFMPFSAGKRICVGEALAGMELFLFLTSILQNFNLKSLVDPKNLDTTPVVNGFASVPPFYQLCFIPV", "experiment": "Cytochrome P450 phenotyping", "format": "in vitro ADME", "details": "recombinant human CYP2C9; with NADPH; 30 minutes; n = 1", "in_short": "as §1"}, "CYP3A4": {"molecular_target": "CYP3A4 (Homo sapiens, UniProt P08684)", "sequence (P08684 whole entry)": "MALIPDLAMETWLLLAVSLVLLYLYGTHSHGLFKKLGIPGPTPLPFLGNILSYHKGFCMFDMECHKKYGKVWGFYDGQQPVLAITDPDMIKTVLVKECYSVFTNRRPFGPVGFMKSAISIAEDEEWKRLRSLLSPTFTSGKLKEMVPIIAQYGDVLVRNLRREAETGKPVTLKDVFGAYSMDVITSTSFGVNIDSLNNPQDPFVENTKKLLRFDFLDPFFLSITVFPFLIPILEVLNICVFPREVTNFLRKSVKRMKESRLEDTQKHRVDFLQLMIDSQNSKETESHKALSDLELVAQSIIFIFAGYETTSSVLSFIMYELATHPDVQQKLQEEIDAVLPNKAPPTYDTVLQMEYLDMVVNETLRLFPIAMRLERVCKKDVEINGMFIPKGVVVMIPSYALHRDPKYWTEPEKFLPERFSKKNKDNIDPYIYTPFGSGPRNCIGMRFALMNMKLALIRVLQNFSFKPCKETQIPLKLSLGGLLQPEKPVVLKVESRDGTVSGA", "experiment": "Cytochrome P450 phenotyping", "format": "in vitro ADME", "details": "recombinant human CYP3A4; with NADPH; 30 minutes; n = 1", "in_short": "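Recombinant human CYP3A4 was prepared at 100 nM, and a 2 μM dosing solution of test compound in DMSO was added on ice. After prewarming, 8 mM NADPH solution or blank buffer was added for 30 minutes. Acetonitrile with internal standard stopped the reaction. The plate was shaken and centrifuged, and the supernatant was analysed by LC-MS/MS; n = 1.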"}, "CYP2C8": {"molecular_target": "CYP2C8 (Homo sapiens, UniProt P10632)", "sequence (P10632 whole entry)": "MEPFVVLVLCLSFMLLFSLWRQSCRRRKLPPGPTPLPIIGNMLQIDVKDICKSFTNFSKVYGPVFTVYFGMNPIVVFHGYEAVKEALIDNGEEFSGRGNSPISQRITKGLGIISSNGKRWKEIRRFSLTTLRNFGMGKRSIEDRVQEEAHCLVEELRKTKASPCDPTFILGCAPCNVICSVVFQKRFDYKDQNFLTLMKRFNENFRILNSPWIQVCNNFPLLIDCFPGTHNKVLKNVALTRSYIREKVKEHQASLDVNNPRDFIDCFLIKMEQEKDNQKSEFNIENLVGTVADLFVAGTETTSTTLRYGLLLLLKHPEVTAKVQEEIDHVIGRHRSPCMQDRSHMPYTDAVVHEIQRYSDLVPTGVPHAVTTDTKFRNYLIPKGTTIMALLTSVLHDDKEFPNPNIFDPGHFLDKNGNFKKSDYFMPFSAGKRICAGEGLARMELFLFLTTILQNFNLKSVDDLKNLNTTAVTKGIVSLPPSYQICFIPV", "experiment": "Cytochrome P450 phenotyping", "format": "in vitro ADME", "details": "recombinant human CYP2C8; with NADPH; 60 minutes; n = 1", "in_short": "as §1"}, "CYP1A2": {"molecular_target": "CYP1A2 (Homo sapiens, UniProt P05177)", "sequence (P05177 whole entry)": "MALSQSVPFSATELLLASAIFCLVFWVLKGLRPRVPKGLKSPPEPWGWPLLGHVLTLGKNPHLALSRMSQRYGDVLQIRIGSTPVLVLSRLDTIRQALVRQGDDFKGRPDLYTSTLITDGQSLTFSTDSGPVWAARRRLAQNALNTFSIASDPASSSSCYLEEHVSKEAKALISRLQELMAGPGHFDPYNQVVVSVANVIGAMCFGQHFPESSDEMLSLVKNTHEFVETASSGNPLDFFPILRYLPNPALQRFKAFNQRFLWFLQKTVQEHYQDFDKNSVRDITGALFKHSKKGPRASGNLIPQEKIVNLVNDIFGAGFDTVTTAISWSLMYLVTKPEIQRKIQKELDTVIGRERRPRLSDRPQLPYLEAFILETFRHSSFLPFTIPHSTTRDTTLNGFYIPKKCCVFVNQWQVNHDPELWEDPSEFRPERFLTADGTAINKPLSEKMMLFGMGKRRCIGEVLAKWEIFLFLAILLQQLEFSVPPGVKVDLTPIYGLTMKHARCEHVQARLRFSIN", "experiment": "Cytochrome P450 phenotyping", "format": "in vitro ADME", "details": "recombinant human CYP1A2; with NADPH; 60 minutes; n = 1", "in_short": "as §1"}, "IL-4": {"test_system": "IL-4", "experiment": "Human whole blood potency, blockade of IL-4", "format": "cell-based", "details": "unpublished data"}, "IFN-γ": {"test_system": "IFN-γ", "experiment": "Human whole blood potency, blockade of IFN-γ", "format": "cell-based", "details": "unpublished data"}}}
{"compound": "CCc1cccc2cc(C(O)CNC(C)(C)C)oc12", "note": "(stereo not shown) [bufuralol]", "values": [{"measurement": "Percentage Remaining", "setting": "CYP2D6", "result": 2.48, "unit": "%"}]}
{"compound": "O=C(O)Cc1ccccc1Nc1c(Cl)cccc1Cl", "note": "[diclofenac]", "values": [{"measurement": "Percentage Remaining", "setting": "CYP2C9", "result": 2.83, "unit": "%"}]}
{"compound": "Cc1ncc2n1-c1ccc(Cl)cc1C(c1ccccc1F)=NC2", "note": "[midazolam, reference compound]", "values": [{"measurement": "Percentage Remaining", "setting": "CYP3A4", "result": 0.252, "unit": "%"}]}
{"compound": "CC(=O)O[C@H]1C(=O)[C@@]2(C)[C@H]([C@H](OC(=O)c3ccccc3)[C@]3(O)C[C@H](OC(=O)[C@H](O)[C@@H](NC(=O)c4ccccc4)c4ccccc4)C(C)=C1C3(C)C)[C@]1(OC(C)=O)CO[C@@H]1C[C@@H]2O", "note": "[paclitaxel, reference compound]", "values": [{"measurement": "Percentage Remaining", "setting": "CYP2C8", "result": 0.852, "unit": "%"}]}
{"compound": "CCOc1ccc(NC(C)=O)cc1", "note": "[phenacetin, reference compound]", "values": [{"measurement": "Percentage Remaining", "setting": "CYP1A2", "result": 15.1, "unit": "%"}]}
{"compound": "N#CC[C@H](C1CCCC1)n1cc(-c2ncnc3[nH]ccc23)cn1", "note": "[ruxolitinib]", "values": [{"measurement": "level required for blockade of IL-4 (human whole blood potency)", "setting": "IL-4", "result": 564, "unit": "nM"}, {"measurement": "level required for blockade of IFN-γ (human whole blood potency)", "setting": "IFN-γ", "result": 305, "unit": "nM"}]}
